Experiments:
[1] = molecular target: T1, Cannabinoid receptor 1 (Mus musculus, UniProt P47746); experiment: Inverse agonist at mouse brain CB1R expressed in CHOK1 cell membranes assessed as inhibition of CP55940-stimulated [35S]GTP-gammaS binding measured after 60 mins by scintillation spectrometry
[2] = molecular target: Cannabinoid receptor 2 (Mus musculus, UniProt P47936); experiment: Displacement of [3H]CP55940 from mouse CB2R expressed in CHOK1 cell membranes
In short: (§1)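 Displacement binding isotherms with [3H]-CP55940 as labeled ligand on plasma membranes from CHO-K1 cells expressing CB1R or CB2R. Ki was calculated by the Cheng-Prusoff equation. Values are mean ± SEM of 3 independent experiments, each run in triplicate.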

[3] = molecular target: T1, Cannabinoid receptor 1; experiment: Displacement of [3H]CP55940 from mouse brain CB1R expressed in CHOK1 cell membranes; in short: as §1

T1 sequence (P47746 whole entry): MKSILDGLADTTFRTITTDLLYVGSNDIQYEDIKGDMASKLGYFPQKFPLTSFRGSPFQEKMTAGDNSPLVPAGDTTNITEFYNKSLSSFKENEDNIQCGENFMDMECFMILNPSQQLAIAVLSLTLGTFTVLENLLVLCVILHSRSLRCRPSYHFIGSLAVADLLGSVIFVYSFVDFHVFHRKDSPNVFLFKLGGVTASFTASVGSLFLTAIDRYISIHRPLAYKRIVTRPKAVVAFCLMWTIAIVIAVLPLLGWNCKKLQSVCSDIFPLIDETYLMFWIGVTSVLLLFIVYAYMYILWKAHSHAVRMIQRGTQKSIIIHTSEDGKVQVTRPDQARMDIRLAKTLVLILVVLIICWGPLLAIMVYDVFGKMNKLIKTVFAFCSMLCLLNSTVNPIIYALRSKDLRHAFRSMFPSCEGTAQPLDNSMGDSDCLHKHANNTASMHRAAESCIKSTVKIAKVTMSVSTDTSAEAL
Cannabinoid receptor 2, sequence (P47936 whole entry): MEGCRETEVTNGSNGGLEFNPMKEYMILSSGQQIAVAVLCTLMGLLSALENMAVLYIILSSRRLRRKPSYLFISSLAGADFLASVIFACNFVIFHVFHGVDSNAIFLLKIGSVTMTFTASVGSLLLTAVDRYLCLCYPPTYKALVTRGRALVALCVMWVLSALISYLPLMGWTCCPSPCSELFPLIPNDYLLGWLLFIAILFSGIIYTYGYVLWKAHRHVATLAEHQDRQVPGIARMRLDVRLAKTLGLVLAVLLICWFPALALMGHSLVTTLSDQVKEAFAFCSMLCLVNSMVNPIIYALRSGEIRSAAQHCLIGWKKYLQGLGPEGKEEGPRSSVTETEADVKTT

| SMILES | IC50 [1] [nM] | Ki [2] [nM] | Ki [3] [nM] |
| --- | --- | --- | --- |
| COc1cccc(/C(N)=N\C(=N/S(=O)(=O)c2ccc(Cl)cc2)N2CC(c3ccccc3)C(c3ccc(Cl)cc3)=N2)c1 (stereo not given) | 33 | 161 | – |
| N/C(=N/C(=N\S(=O)(=O)c1ccc(Cl)cc1)N1CC(c2ccccc2)C(c2ccc(Cl)cc2)=N1)SCc1ccccc1 (stereo not given) | 213 | > 1000 | – |
| N/C(=N/C(=N\S(=O)(=O)c1ccc(Cl)cc1)N1CC(c2ccccc2)C(c2ccc(Cl)cc2)=N1)c1ccc(Cl)cc1 (stereo not given) | 18 | 158 | 10 |
| CC(C)S/C(N)=N\C(=N/S(=O)(=O)c1ccc(Cl)cc1)N1CC(c2ccccc2)C(c2ccc(Cl)cc2)=N1 (stereo not given) | 395 | > 1000 | – |
| C/C(N)=N\C(=N/S(=O)(=O)c1ccc(OC(F)(F)F)cc1)N1CC(c2ccccc2)C(c2ccc(Cl)cc2)=N1 (stereo not given) | 76 | > 1000 | – |
| N/C(=N/C(=N\S(=O)(=O)c1ccc(Cl)cc1)N1CC(c2ccccc2)C(c2ccc(Cl)cc2)=N1)c1ccncc1 (stereo not given) | 603 | > 1000 | – |
| C/C(N)=N\C(=N/S(=O)(=O)c1ccc(Cl)cc1)N1CC(c2ccccc2)C(c2ccc(Cl)cc2)=N1 (stereo not given) | – | > 1000 | – |
| C/C(N)=N\C(=N/S(=O)(=O)c1ccc(F)cc1)N1CC(c2ccccc2)C(c2ccc(Cl)cc2)=N1 (stereo not given) | 686 | > 1000 | – |
| C/C(N)=N\C(=N/S(=O)(=O)c1ccc(C(F)(F)F)cc1)N1CC(c2ccccc2)C(c2ccc(Cl)cc2)=N1 (stereo not given) | 40 | > 1000 | 5.7 |
| CS/C(N)=N\C(=N/S(=O)(=O)c1ccc(Cl)cc1)N1CC(c2ccccc2)C(c2ccc(Cl)cc2)=N1 (stereo not given) | – | > 1000 | – |
| N/C(COc1ccccc1)=N/C(=N\S(=O)(=O)c1ccc(Cl)cc1)N1CC(c2ccccc2)C(c2ccc(Cl)cc2)=N1 (stereo not given) | 125 | > 1000 | – |
| N/C(=N/C(=N\S(=O)(=O)c1ccc(Cl)cc1)N1CC(c2ccccc2)C(c2ccc(Cl)cc2)=N1)C1CC1 (stereo not given) | 241 | > 1000 | – |
| C/C(N)=N\C(=N/S(=O)(=O)c1ccc(C(C)C)cc1)N1CC(c2ccccc2)C(c2ccc(Cl)cc2)=N1 (stereo not given) | 90 | > 1000 | 10 |
| C/C(N)=N\C(=N/S(=O)(=O)c1ccccc1)N1CC(c2ccccc2)C(c2ccc(Cl)cc2)=N1 (stereo not given) | 2040 | > 1000 | – |
| C/C(N)=N\C(=N/S(=O)(=O)c1ccc(I)cc1)N1CC(c2ccccc2)C(c2ccc(Cl)cc2)=N1 (stereo not given) | 65 | > 1000 | – |
| N/C(=N/C(=N\S(=O)(=O)c1ccc(Cl)cc1)N1CC(c2ccccc2)C(c2ccc(Cl)cc2)=N1)c1cccc(Br)c1 (stereo not given) | 292 | 250 | – |
| CS/C(N)=N\C(=N/S(=O)(=O)c1ccc2ccccc2c1)N1CC(c2ccccc2)C(c2ccc(Cl)cc2)=N1 (stereo not given) | 2670 | > 1000 | 29 |
| COc1ccc(S(=O)(=O)/N=C(\N=C(/C)N)N2CC(c3ccccc3)C(c3ccc(Cl)cc3)=N2)cc1 (stereo not given) | 70 | > 1000 | – |
| N/C(=N/C(=N\S(=O)(=O)c1ccc(Cl)cc1)N1CC(c2ccccc2)C(c2ccc(Cl)cc2)=N1)c1cccs1 (stereo not given) | 101 | > 1000 | – |

| SMILES | IC50 [1] [nM] | Ki [2] [nM] | Ki [3] [nM] |
| --- | --- | --- | --- |
| N/C(=N/C(=N\S(=O)(=O)c1ccc(Cl)cc1)N1CC(c2ccccc2)C(c2ccc(Cl)cc2)=N1)c1ccccc1 (stereo not given) | 117 | 1000 | – |
| N/C(=N/C(=N\S(=O)(=O)c1ccc(Cl)cc1)N1CC(c2ccccc2)C(c2ccc(Cl)cc2)=N1)c1ccc(Br)cc1 (stereo not given) | – | > 1000 | – |
| N/C(=N/C(=N\S(=O)(=O)c1ccc(Cl)cc1)N1CC(c2ccccc2)C(c2ccc(Cl)cc2)=N1)c1ccccc1F (stereo not given) | 72 | 107 | – |
| N/C(=N/C(=N\S(=O)(=O)c1ccc(Cl)cc1)N1CC(c2ccccc2)C(c2ccc(Cl)cc2)=N1)SCCCc1ccccc1 (stereo not given) | 2640 | > 1000 | – |
| N/C(=N/C(=N\S(=O)(=O)c1ccc(Cl)cc1)N1CC(c2ccccc2)C(c2ccc(Cl)cc2)=N1)c1ccccn1 (stereo not given) | 33 | > 1000 | 26 |
| C/C(N)=N\C(=N/S(=O)(=O)c1ccc(C(C)(C)C)cc1)N1CC(c2ccccc2)C(c2ccc(Cl)cc2)=N1 (stereo not given) | 30 | > 1000 | – |
| CS/C(N)=N\C(=N/S(=O)(=O)c1ccc(C(F)(F)F)cc1)N1CC(c2ccccc2)C(c2ccc(Cl)cc2)=N1 (stereo not given) | 97 | > 1000 | 63 |
| CC(C)(C)/C(N)=N\C(=N/S(=O)(=O)c1ccc(Cl)cc1)N1CC(c2ccccc2)C(c2ccc(Cl)cc2)=N1 (stereo not given) | 182 | > 1000 | – |
| CCS/C(N)=N\C(=N/S(=O)(=O)c1ccc(Cl)cc1)N1CC(c2ccccc2)C(c2ccc(Cl)cc2)=N1 (stereo not given) | 534 | > 1000 | – |
| N/C(=N/C(=N\S(=O)(=O)c1ccc(Cl)cc1)N1CC(c2ccccc2)C(c2ccc(Cl)cc2)=N1)SCCc1ccccc1 (stereo not given) | 441 | > 1000 | – |
| C/C(N)=N\C(=N/S(=O)(=O)c1ccc(Br)cc1)N1CC(c2ccccc2)C(c2ccc(Cl)cc2)=N1 (stereo not given) | 19 | > 1000 | – |
| CS/C(N)=N\C(=N/S(=O)(=O)c1ccc(I)cc1)N1CC(c2ccccc2)C(c2ccc(Cl)cc2)=N1 (stereo not given) | 65 | > 1000 | 10 |
| CNC(=NS(=O)(=O)c1ccc(Cl)cc1)N1CC(c2ccccc2)C(c2ccc(Cl)cc2)=N1 (stereo not drawn) [RAC-IBIPINABANT] | 76 | – | 8.1 |
| CC(C)/C(N)=N\C(=N/S(=O)(=O)c1ccc(Cl)cc1)N1CC(c2ccccc2)C(c2ccc(Cl)cc2)=N1 (stereo not given) | > 1000 | > 1000 | – |
| C/C(N)=N\C(=N/S(=O)(=O)c1ccc(C)cc1)N1CC(c2ccccc2)C(c2ccc(Cl)cc2)=N1 (stereo not given) | 113 | > 1000 | – |
| N/C(=N/C(=N\S(=O)(=O)c1ccc(Cl)cc1)N1CC(c2ccccc2)C(c2ccc(Cl)cc2)=N1)C12CC3CC(CC(C3)C1)C2 (stereo not given) | 226 | > 1000 | – |
| C/C(N)=N\C(=N/S(=O)(=O)c1ccc2ccccc2c1)N1CC(c2ccccc2)C(c2ccc(Cl)cc2)=N1 (stereo not given) | 118 | > 1000 | – |
| N/C(=N/C(=N\S(=O)(=O)c1ccc(Cl)cc1)N1CC(c2ccccc2)C(c2ccc(Cl)cc2)=N1)c1ccc(F)cc1F (stereo not given) | 22 | 106 | – |
| N/C(=N/C(=N\S(=O)(=O)c1ccc(Cl)cc1)N1CC(c2ccccc2)C(c2ccc(Cl)cc2)=N1)c1ccc(F)cc1 (stereo not given) | 116 | 173 | – |
